Screening results deposited in PubChem BioAssay by The Scripps Research Institute Molecular Screening Center.
MsrA inh – bovine MsrA inhibition | inhibition, % at 15.5 µM | purified bovine MsrA, absorbance read-out | AID 651718 | actives 0.75% (n = 360,000);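 further: 0% = vehicle wells with enzyme and 100% = reference inhibitor wells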
ARFGAP1 inh – inhibits rat ARF GTPase activating protein 1; AID 651572; Arfgap1-stimulated ARF1 GTP hydrolysis, GDP FP detection; Q62848; inhibition, % at 16.5 µM; actives 0.26% (n = 360,000);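 active means inhibition above a per-plate limit, mean inhibition of low control wells plus 3 SD, cut at about 25% in these data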;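 further: 0% = DMSO wells with enzyme and 100% = wells lacking Arfgap1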
Target sequence (Q62848 1-136 limits assumed): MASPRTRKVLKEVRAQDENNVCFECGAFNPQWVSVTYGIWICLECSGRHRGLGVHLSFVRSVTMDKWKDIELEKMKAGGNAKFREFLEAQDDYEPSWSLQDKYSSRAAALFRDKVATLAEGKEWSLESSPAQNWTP
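Material: truncated rat Arfgap1 GAP domain; Incubation: compound-enzyme preincubation 20 min, reaction 120 min, detection 60 min, 25 °C; Read-out: percent inhibition of Arfgap1-stimulated GTP hydrolysis; Technique: FP, GDP Alexa 633 tracer displaced from anti-GDP antibody, 620/688 nm; Controls: No-Arfgap1 wells (100%) versus DMSO full-reaction wells (0%); Replication: single well per compound.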
MsrA act – activates bovine MsrA enzyme | actives 0.3% (n = 360,000) | AID 602163 | activation, % at 10.6 µM | purified bovine MsrA, absorbance read-out; in the data active means activation above about 7.5%;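 further: 0% = vehicle and 100% = reference activator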
ASAP1 inh – inhibitors of human ASAP1 ArfGAP activity. Q9ULH1. ASAP1-stimulated ARF1 GTP hydrolysis, GDP FP detection. actives 0.19% (n = 360,000). inhibition, % at 16.5 µM; in the data active means inhibition above about 25%;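 further: 0% = vehicle with enzyme and substrate and 100% = no enzyme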
MsrA inh confirm – bovine MsrA inhibition, confirmed. inhibition, % at 15.5 µM. actives 41% (n = 2,300). purified bovine MsrA, absorbance read-out. AID 651822. shares compounds with MsrA inh;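 further: coupled to thioredoxin reductase with NADPH and selenocystamine and DMSO as substrate; 0% = vehicle only and 100% = full effect of reference inhibitor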
Active calls of the source: *; nt = no result shown. Most compounds without a hit are left out; they make up all but 1.4% or so of the library. Unless noted, no stated cut-off is given here; in the data, active means inhibition above about 4.5%; inactive means the rest.

SMILES	MsrA inh	ARFGAP1 inh	MsrA act	ASAP1 inh	MsrA inh confirm
Cn1c(=O)c(=O)n(C)c2cc(N3CCCCC3)c(NS(=O)(=O)c3ccc([N+](=O)[O-])cc3)cc21	4.8*	-2	-2	-4	2
NC(=O)NC(=O)COC(=O)CCSc1ccccc1	1	-8	-3	-21	nt
CCCCNC(=O)C1(C)CCCCN1C(=O)c1ccc(C)c(F)c1 (configuration not stated)	-1	0	-4	-6	nt
Cc1cccc2cc(CN(CCCN(C)C)C(=S)NCCc3ccccc3)c(=O)[nH]c12	0	1	-1	-3	nt
COc1ccccc1-n1c(C)cc(/C=C2\C(=N)N3N=C(CC(=O)N4CCOCC4)SC3=NC2=O)c1C	5.3*	6	-1	-5	4
Cc1ccc(S(=O)(=O)NCCN=Cc2ccc(N(C)C)cc2)cc1	4.9*	18	-6	-18	4
COC(=O)c1ccc(OCCOc2ccccc2)cc1	0	-7	-3	2	nt
CC1S/C(=N/N=C/c2cccs2)NC1=O (configuration not stated)	5.0*	-4	-5	-2	4
COc1ccc(C(=O)N(CN2CCCC2=O)c2nccs2)cc1OC	7.5*	5	-15	-14	5.1*
O=c1[nH]c(=S)[nH]c2c1C(c1ccc(F)cc1)OC(C1CCCCC1)C2 (configuration not stated)	-1	7	-2	-11	nt
COc1ccc(/C=N/NC(=O)c2cc(=O)[nH]c3ccccc23)cc1OC	4.7*	-10	-17	4	3
COc1ccccc1S(=O)(=O)N(C)C[C@H]1Oc2cc(Br)ccc2S(=O)(=O)N([C@H](C)CO)C[C@H]1C	5.6*	12	nt	3	0
Cc1ccc(S(=O)(=O)/N=C/c2ccc(N(C)C)cc2)cc1	6.7*	4	-12	7	2
COc1cccc(/C=N/Nc2ncnc(Cl)c2N)c1O	5.7*	-1	-7	11	5.2*
O=C(CSc1nnc(CNC(=O)c2ccco2)o1)Nc1ccccc1C(F)(F)F	0	1	-3	6	nt
CC(C)(C)c1ccccc1NC(=O)NC1CCN(Cc2c(F)cccc2Cl)CC1	-1	11	-3	6	nt
Cc1cc(C)c(OCC(=O)NCCCn2nc(C)cc2C)c(C)c1	0	6	1	10	nt
COc1cc(/C=C2\SC(=S)N(N3CCOCC3)C2=O)ccc1O	-1	5	-9	2	nt
CC1=C(c2ccc(C)cc2)[N+](=O)C(C)(C)N1[O-]	1	6	-2	-11	nt
Cc1cc(C(=O)Nc2ccc3ccccc3c2)c(C)o1	0	-4	-2	-3	nt
COC(=O)c1ccc(OCC(=O)c2ccc(O)cc2O)cc1	5.0*	5	-4	-2	3
O=C1NC(NS(=O)(=O)c2ccccc2)(C(F)(F)F)C(=O)N1c1cccc(Cl)c1 (configuration not stated)	0	1	-6	-2	nt
CN(C)C(=O)COc1ccc2cc(-c3ccccc3)c(=O)oc2c1	4.7*	-2	-3	-3	3
N#Cc1c(-c2ccccc2)[nH]c(=S)[nH]c1=O	5.0*	7	6	8	3
CCC1NC(=O)c2cc3ccccc3cc2-n2c1nc1cc(OC)c(OC)cc1c2=O (configuration not stated)	-1	-4	-2	-3	nt
CCOC(=O)N=Nc1c2ccccc2c2nc3no[nH]c3nc12	14*	18	-9	14	18*
